Tests used:
Assay type in all cases: functional
Conditions in all cases: route oral
[1] = tested on: Rattus norvegicus; experiment: Effect on heart rate of spontaneously hypertensive rats, 24 hr after peroral administration at 50 mg/kg
Procedure, shortened: (§1)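 Heart rate was derived from the pulsatile arterial pressure signal in conscious catheterized male SHR (22-24 weeks, 250-350 g), with continuous monitoring sampled 3 min per 30 min. Drug was given by gavage as a 4% gum acacia suspension at 2 mL/kg, dose as free base, to groups of 3-4 rats with mean pressure >150 mmHg. Individual 30-min means were compared with pretreatment values.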

[2] = tested on: Rattus norvegicus; experiment: Effect on heart rate of spontaneously hypertensive rats, 10 hr after peroral administration at 50 mg/kg; procedure, shortened: as §1
[3] = tested on: Rattus norvegicus; experiment: Effect on heart rate of spontaneously hypertensive rats, 2 hr after peroral administration at 50 mg/kg; procedure, shortened: as §1
[4] = tested on: Rattus norvegicus; experiment: Maximum percent decrease in heart rate of spontaneously hypertensive rats, 10 hr after peroral administration of 50 mg/kg of compound; procedure, shortened: as §1
[5] = tested on: Rattus norvegicus; experiment: Effect on heart rate of spontaneously hypertensive rats, 2 hr after peroral administration of 10 mg/kg of compound; procedure, shortened: as §1
[6] = tested on: Rattus norvegicus; experiment: Effect on heart rate of spontaneously hypertensive rats, 24 hr after peroral administration of 10 mg/kg of compound; procedure, shortened: as §1
[7] = tested on: Rattus norvegicus; experiment: Maximum percent decrease in heart rate of spontaneously hypertensive rats, 6 hours after peroral administration of 50 mg/kg of compound
Procedure, shortened: (§2)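 Conscious male SHR (Kyoto-Wistar origin, 22-24 weeks, 250-350 g; mean BP >150 mmHg, pulse pressure >25 mmHg) with indwelling catheters, ~0.8 mL heparinized saline/day. Dosed by gavage as a 4% gum acacia suspension, 2 mL/kg, free-base doses, 3-4 rats per group. Heart rate was derived from the pulsatile pressure signal, sampled 3 min every 30 min, and 30-min means were compared with pretreatment values.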

[8] = tested on: Rattus norvegicus; experiment: Effect on heart rate of spontaneously hypertensive rats, 10 hr after peroral administration of 10 mg/kg of compound; procedure, shortened: as §1
[9] = tested on: Rattus norvegicus; experiment: Maximum percent decrease in heart rate of spontaneously hypertensive rats, 8 hours after peroral administration of 50 mg/kg of compound; procedure, shortened: as §2
[10] = tested on: Rattus norvegicus; experiment: Maximum percent decrease in heart rate of spontaneously hypertensive rats, 10 hours after peroral administration of 50 mg/kg of compound; procedure, shortened: as §1
[11] = tested on: Rattus norvegicus; experiment: Effect on heart rate of spontaneously hypertensive rats, 18 hr after peroral administration of 50 mg/kg of compound; procedure, shortened: as §1
[12] = tested on: Rattus norvegicus; experiment: Blood pressure rating in spontaneously hypertensive rats, 2 hr after peroral administration of 50 mg/kg of compound
Procedure, shortened: (§3)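 Conscious male SHR (Kyoto-Wistar origin, 22-24 weeks, 250-350 g) with indwelling catheters, given about 160 units heparin/day in saline. Only rats with mean blood pressure >150 mmHg and pulse pressure >25 mmHg were used, in groups of 3-4. Dosing was oral gavage at 2 mL/kg in 4% gum acacia suspension, as free base. Pressure was sampled 3 min of every 30 min, and 30-min means were compared with pretreatment values.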

[13] = tested on: Rattus norvegicus; experiment: Blood pressure rating in spontaneously hypertensive rats, 24 hr after peroral administration of 50 mg/kg of compound; procedure, shortened: as §3
[14] = tested on: Rattus norvegicus; experiment: Blood pressure rating in spontaneously hypertensive rats, 10 hr after peroral administration of 50 mg/kg of compound; procedure, shortened: as §3
[15] = tested on: Rattus norvegicus; experiment: Maximum percent decrease in heart rate of spontaneously hypertensive rats, 2 hours after peroral administration of 50 mg/kg of compound; procedure, shortened: as §1
[16] = tested on: Rattus norvegicus; experiment: Maximum percent decrease in heart rate of spontaneously hypertensive rats, 3 hours after peroral administration of 50 mg/kg of compound; procedure, shortened: as §1
[17] = tested on: Rattus norvegicus; experiment: Maximum percent decrease in heart rate of spontaneously hypertensive rats, 5 hours after peroral administration of 50 mg/kg of compound; procedure, shortened: as §2

| SMILES | Activity rating [1] | Activity rating [2] | Activity rating [3] | further results |
| --- | --- | --- | --- | --- |
| Cc1ncc2cc(-c3ccccc3C(F)(F)F)c(N)nc2n1 | 0 | 0 | 0 |  |
| Nc1nc2nc(CO)ncc2cc1-c1c(Cl)cccc1Cl | 1 | 1 | 0 | Decrease [4]: 17% |
| Cc1ncnc2nc(N)c(-c3c(Cl)cccc3Cl)cc12 |  | 2 | 2 | Activity rating [5]: 0; Activity rating [6]: 0; Decrease [7]: 26%; Activity rating [8]: 0 |
| Nc1nc2nc(C(F)(F)F)ncc2cc1-c1c(Cl)cccc1Cl | 0 | 0 | 0 |  |
| Cc1ncc2cc(-c3ccc(Cl)cc3Cl)c(N)nc2n1 | 1 | 1 | 0 | Decrease [9]: 13% |
| Cc1ncc2cc(-c3cccc(Cl)c3Cl)c(N)nc2n1 | 0 | 0 | 0 |  |
| Cc1ncc2cc(-c3ccccc3I)c(N)nc2n1 | 0 | 0 | 0 |  |
| Cc1cccc(Cl)c1-c1cc2cncnc2nc1N |  | 2 | 1 | Decrease [10]: 21%; Activity rating [11]: 1 |
| Cc1nc(N)c2cc(-c3c(Cl)cccc3Cl)c(N)nc2n1 | 0 | 0 | 0 |  |
| Nc1nc2ncncc2cc1-c1ccccc1 | 0 | 0 | 0 |  |
| CCOc1nc(C)nc2nc(N)c(-c3c(Cl)cccc3Cl)cc12 |  |  |  | Activity rating [12]: 0; Activity rating [13]: 0; Activity rating [14]: 0 |
| Cc1ncc2cc(-c3ccc([N+](=O)[O-])cc3)c(N)nc2n1 |  |  |  | Activity rating [12]: 0; Activity rating [13]: 0; Activity rating [14]: 0 |
| Cc1ccccc1-c1cc2cncnc2nc1N | 0 | 1 | 1 | Activity rating [5]: 0; Activity rating [6]: 0; Decrease [15]: 18%; Activity rating [8]: 0 |
| Cc1ncc2cc(-c3cccnc3)c(N)nc2n1 | 0 | 0 | 0 |  |
| Nc1nc2ncncc2cc1-c1ccccc1I | 1 | 0 | 0 | Decrease [9]: 11% |
| Cc1ncc2cc(-c3ccc(Cl)cc3)c(N)nc2n1 | 0 | 0 | 0 |  |
| Cc1ncc2cc(-c3ccccc3)c(N)nc2n1 | 0 | 0 | 0 |  |
| CCc1ncc2cc(-c3c(Cl)cccc3Cl)c(N)nc2n1 | 0 | 1 | 0 | Decrease [7]: 15% |
| Cc1ccccc1-c1cc2cnc(C3CC3)nc2nc1N |  |  |  | Activity rating [12]: 0; Activity rating [13]: 0; Activity rating [14]: 0 |
| COCc1ncc2cc(-c3c(Cl)cccc3Cl)c(N)nc2n1 |  |  |  | Activity rating [12]: 1; Activity rating [13]: 1; Decrease [16]: 14%; Activity rating [14]: 1 |
| Cc1ncc2cc(-c3ccccc3F)c(N)nc2n1 | 0 | 0 | 0 |  |
| CCc1ncc2cc(-c3ccccc3C)c(N)nc2n1 | 0 | 0 | 0 |  |
| Cc1ncc2cc(-c3c(C)cccc3Cl)c(N)nc2n1 |  | 2 | 1 | Activity rating [5]: 2; Activity rating [11]: 2; Decrease [17]: 30%; Activity rating [8]: 2 |
